Source: ChEMBL document CHEMBL4316616, “Efficacy of TLR7 agonistic imidazoquinoline as immunochemotherapeutic agent against P. Berghei ANKA infected rodent host” (Bioorg Med Chem Lett, 2019)
Calls of active or inactive are those of the source. The rule behind the calls is not given here.

Legend:
[1] = test system: Plasmodium berghei; assay: Antiparasitic activity against Plasmodium berghei ANKA infected in Laca mouse assessed as increase in serum IL-12 level at 10 ug, ip co-administered with chloroquine for 4 days measured on day 10 by sandwich ELISA; type: functional, organism-based
[2] = test system: Plasmodium berghei; assay: Antiparasitic activity against Plasmodium berghei ANKA infected in Laca mouse assessed as reduction in CD3+ cell level in brain at 10 ug, ip administered for 4 days measured on day 10 by flow cytometry; type: functional, organism-based
[3] = test system: Plasmodium berghei; assay: Antiparasitic activity against Plasmodium berghei ANKA infected in Laca mouse assessed as reduction in parasitemia at 10 ug, ip co-administered with chloroquine for 4 days measured on day 23 by Giemsa-staining based assay; type: functional, organism-based
[4] = test system: Plasmodium berghei; assay: Antiparasitic activity against Plasmodium berghei ANKA infected in Laca mouse assessed as reduction in CD8+ cell level in brain at 10 ug, ip co-administered with chloroquine for 4 days measured on day 21 by flow cytometry; type: functional, organism-based
[5] = test system: Plasmodium berghei; assay: Antiparasitic activity against Plasmodium berghei ANKA infected in Laca mouse assessed as reduction in CD8+ cell level in brain at 10 ug, ip administered for 4 days measured on day 10 by flow cytometry; type: functional, organism-based
[6] = test system: Plasmodium berghei; assay: Antiparasitic activity against Plasmodium berghei ANKA infected in Laca mouse assessed as increase in Treg cell level in spleen at 10 ug, ip co-administered with chloroquine for 4 days measured on day 21 by flow cytometry; type: functional, organism-based
[7] = Toxicity in Laca mouse infected with Plasmodium berghei ANKA assessed as body weight loss at 10 ug, ip administered for 4 days; type: organism-based; conditions: in vivo, 96 h
[8] = test system: Plasmodium berghei; assay: Antiparasitic activity against Plasmodium berghei ANKA infected in Laca mouse assessed as reduction in CD3+ cell level in brain at 10 ug, ip co-administered with chloroquine for 4 days measured on day 10 by flow cytometry; type: functional, organism-based
[9] = Toxicity in Laca mouse infected with Plasmodium berghei ANKA assessed as death at 10 ug, ip co-treated with chloroquine for 4 days measured on day 30; conditions: in vivo, 96 h
[10] = Toxicity in Laca mouse infected with Plasmodium berghei ANKA assessed as death at 10 ug, ip administered for 4 days measured on day 15; type: organism-based; conditions: in vivo, 96 h
Method in brief: (§1)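 Six mice per group received 1x10⁶ parasitized RBCs (P. berghei ANKA) i.p. on D0. TLR7 agonist was given i.p., 0.2 mL/mouse, daily D0–D3. PBS-treated infected and uninfected groups served as controls. Survival was monitored alongside parasitemia from Giemsa-stained thin blood smears.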

[11] = Toxicity in Laca mouse infected with Plasmodium berghei ANKA assessed as death at 10 ug, ip co-treated with chloroquine for 4 days measured on day 30; type: organism-based; conditions: in vivo, 96 h
Method in brief: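 Mice (6/group) were infected i.p. with 1x10⁶ P. berghei ANKA parasitized RBCs on D0. TLR7 agonist was given i.p. plus chloroquine 10 mg/kg orally (0.2 mL/mouse each), daily D0–D3. Survival and parasitemia (Giemsa-stained thin blood smears of individual mice) were followed for about one month.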

[12] = test system: Plasmodium berghei; assay: Antiparasitic activity against Plasmodium berghei ANKA infected in Laca mouse assessed as change in Treg cell level in spleen at 10 ug, ip co-administered with chloroquine for 4 days measured on day 10 and 21 by flow cytometry; type: functional, organism-based
[13] = test system: Plasmodium berghei; assay: Antiparasitic activity against Plasmodium berghei ANKA infected in Laca mouse assessed as increase in CD3+ cell level in spleen at 10 ug, ip co-administered with chloroquine for 4 days measured on day 10 by flow cytometry; type: functional, organism-based
[14] = test system: Plasmodium berghei; assay: Antiparasitic activity against Plasmodium berghei ANKA infected in Laca mouse assessed as parasitemia at 10 ug, ip administered for 4 days measured on day 7 by Giemsa-staining based assay; type: functional
[15] = Toxicity in Laca mouse infected with Plasmodium berghei ANKA assessed as death at 10 ug, ip administered for 4 days measured on day 9; type: organism-based; conditions: in vivo, 96 h; method in brief: as §1
[16] = test system: Plasmodium berghei; assay: Antiparasitic activity against Plasmodium berghei ANKA infected in Laca mouse assessed as increase in CD3+ cell level in spleen at 10 ug, ip administered for 4 days measured on day 10 by flow cytometry; type: functional, organism-based
[17] = test system: Plasmodium berghei; assay: Antiparasitic activity against Plasmodium berghei ANKA infected in Laca mouse assessed as increase in Treg cell level in brain at 10 ug, ip administered for 4 days measured on day 10 by flow cytometry; type: functional, organism-based
[18] = Toxicity in Laca mouse infected with Plasmodium berghei ANKA assessed as death at 10 ug, ip administered for 4 days measured on day 10 and 21; type: organism-based; conditions: in vivo, 96 h; method in brief: as §1
[19] = test system: Plasmodium berghei; assay: Antiparasitic activity against Plasmodium berghei ANKA infected in Laca mouse assessed as increase in Treg cell level in spleen at 10 ug, ip administered for 4 days measured on day 10 and 21 by flow cytometry; type: functional, organism-based
[20] = test system: Plasmodium berghei; assay: Antiparasitic activity against Plasmodium berghei ANKA infected in Laca mouse assessed as parasitemia at 10 ug, ip co-administered with chloroquine for 4 days measured on day 30 by Giemsa-staining based assay; type: functional
[21] = test system: Plasmodium berghei; assay: Antiparasitic activity against Plasmodium berghei ANKA infected in Laca mouse assessed as reduction in CD4+ cell level in brain at 10 ug, ip co-administered with chloroquine for 4 days measured on day 10 and 21 by flow cytometry; type: functional, organism-based
[22] = test system: Plasmodium berghei; assay: Antiparasitic activity against Plasmodium berghei ANKA infected in Laca mouse assessed as reduction in CD8+ cell level in brain at 10 ug, ip co-administered with chloroquine for 4 days measured on day 10 by flow cytometry; type: functional, organism-based
[23] = test system: Plasmodium berghei; assay: Antiparasitic activity against Plasmodium berghei ANKA infected in Laca mouse assessed as reduction in parasitemia at 10 ug, ip administered for 4 days measured on day 9 by Giemsa-staining based assay; type: functional, organism-based
[24] = test system: Plasmodium berghei; assay: Antiparasitic activity against Plasmodium berghei ANKA infected in Laca mouse assessed as reduction in parasitemia at 10 ug, ip co-administered with chloroquine for 4 days measured on day 25 by Giemsa-staining based assay; type: functional, organism-based
[25] = test system: Plasmodium berghei; assay: Antiparasitic activity against Plasmodium berghei ANKA infected in Laca mouse assessed as decrease in serum TNFalpha level at 10 ug, ip administered for 4 days measured on day 10 by sandwich ELISA; type: functional, organism-based
[26] = Toxicity in Laca mouse infected with Plasmodium berghei ANKA assessed as death at 10 ug, ip co-treated with chloroquine for 4 days measured on day 30; conditions: in vivo, 96 h; remark: listed apart in the source
[27] = test system: Plasmodium berghei; assay: Antiparasitic activity against Plasmodium berghei ANKA infected in Laca mouse assessed as reduction in CD4+ cell level in brain at 10 ug, ip co-administered with chloroquine for 4 days measured on day 21 by flow cytometry; type: functional, organism-based
[28] = test system: Plasmodium berghei; assay: Antiparasitic activity against Plasmodium berghei ANKA infected in Laca mouse assessed as reduction in CD4+ cell level in brain at 10 ug, ip administered for 4 days measured on day 10 and 21 by flow cytometry; type: functional, organism-based
[29] = test system: Plasmodium berghei; assay: Antiparasitic activity against Plasmodium berghei ANKA infected in Laca mouse assessed as increase in serum IL-27 level at 10 ug, ip co-administered with chloroquine for 4 days measured on day 10 by sandwich ELISA; type: functional, organism-based
[30] = test system: Plasmodium berghei; assay: Antiparasitic activity against Plasmodium berghei ANKA infected in Laca mouse assessed as increase in Treg cell level in brain at 10 ug, ip co-administered with chloroquine for 4 days measured on day 21 by flow cytometry; type: functional, organism-based

CCCCc1nc2c(N)nc3ccccc3c2n1Cc1ccccc1
Activity [1]: Active | Activity [2]: Active | Activity [3]: Active | Activity [4]: inactive | Activity [5]: Active | Activity [6]: Active | Activity [7]: Toxic | Activity [8]: Active | Activity [9]: Toxic | Activity [10]: Toxic | Activity [11]: Toxic | Activity [12]: Active | Activity [13]: Active | Activity [14]: 5.7% | Activity [15]: Toxic | Activity [16]: Active | Activity [17]: Active | Activity [18]: Toxic | Activity [19]: Active | Activity [20]: 11.65% | Activity [21]: Active | Activity [22]: Active | Activity [23]: Active | Activity [24]: inactive | Activity [25]: Active | Activity [26]: Toxic | Activity [27]: inactive | Activity [28]: Active | Activity [29]: Active | Activity [30]: Active
